Consider eight compounds from ChEMBL document CHEMBL1154865, “Sesquiterpenes and dimeric sesquiterpenoids from Sarcandra glabra” (J Nat Prod, 2010).

Assay type in all cases: functional, cell-based
One assay has as its system Bel-7402. The assay is described as follows: Cytotoxicity against human Bel7402 cells after 72 hrs by SRB assay. In short, it runs like this:
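Cell growth read out by SRB (sulforhodamine B) staining, with pseudolaric acid B as the positive control. BEL-7402 is a human hepatocarcinoma line.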

The next assay relates to A549. Nature of the assay: Cytotoxicity against human A549 cells after 72 hrs by SRB assay. Conditions: A549, 72 h.
The test system of a further assay is HL-60. The assay is described as follows: Cytotoxicity against human HL60 cells after 72 hrs by MTT assay. Conditions: HL-60, 72 h. The method, boiled down: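 HL-60 cell line tested by the MTT method, with pseudolaric acid B run alongside as positive control; activity expressed as IC50 in µM.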
Background: Formazan colour is commonly taken as a measure of viable cells.

Active and inactive are the calls of the source. No cut-off for these calls is given here.

`C/C=C(\C)C(=O)OC[C@]1(O)[C@H]2C[C@H]2[C@]2(C)[C@@H]3C[C@@]4(O)C5=C(/C(=C(\C)C(=O)OC)C(=O)[C@H](O)[C@@]5(C)[C@@H]5C[C@@H]54)[C@@]34OC(=O)C(COC(C)=O)=C4C[C@@H]12`: the outcome in the assay on Bel-7402 was inactive.

`C/C=C(\C)C(=O)OC[C@]1(O)[C@H]2C[C@H]2[C@]2(C)[C@@H]3C[C@@]4(O)C5=C(C6=C(C)C(=O)O[C@]6(O)[C@H](O)[C@@]5(C)[C@@H]5C[C@@H]54)[C@@]34OC(=O)C(COC(C)=O)=C4C[C@@H]12`: the result in the assay with Bel-7402 was inactive.

Consider `C=C1[C@H]2C[C@H]2[C@]2(C)C[C@@H]3OC(=O)C(C)=C3C[C@]12O`, for which the outcome with Bel-7402 was inactive.

In the case of `CC1=CC[C@@H](O)[C@]2(C)C[C@@H]3OC(=O)C(C)=C3C[C@@H]12`, in the assay on Bel-7402, the result was inactive.

In the case of `COC(=O)C1=CC[C@@]23CC[C@@H]([C@@](C)(/C=C/C=C(\C)C(=O)O)OC2=O)[C@@]3(OC(C)=O)CC1` [PSEUDOLARIC ACID B], the IC50 in the assay with Bel-7402 (Bel-7402, 72 h) worked out at 1.3 µM; in the assay on A549, 1.6 µM; in the assay with HL-60 it was 4.2 µM.

Regarding `C/C=C(\C)C(=O)OC[C@]1(O)[C@H]2C[C@H]2[C@]2(C)[C@@H]3CC4=C5[C@H](/C(=C(\C)C(=O)OC)C(=O)[C@H](O)[C@@]5(C)[C@@H]5C[C@H]45)[C@@]34OC(=O)C(C)=C4C[C@@H]12` [SARCANDROLIDE A], the result with Bel-7402 was inactive. Besides, the IC50 was found to be 7.2 µM in the assay on A549 and 3.1 µM with HL-60.

In the case of `COC(=O)/C(C)=C1\C(=O)[C@H](O)[C@]2(C)C3=C(C[C@@H]4[C@]5(OC(=O)C(CO)=C5C[C@H]5[C@](O)(COC(=O)/C(C)=C/CO)[C@H]6C[C@H]6[C@]45C)[C@H]31)[C@H]1C[C@H]12` [SARCANDROLIDE B], the outcome in the assay with Bel-7402 was inactive. The compound further came in with an IC50 in the assay with HL-60 of 8.4 µM.

In the case of `COC(=O)/C(C)=C1\C(=O)[C@H](O)[C@]2(C)C3=C(C[C@@H]4[C@]5(OC(=O)C6=C5C[C@H]5[C@](O)(COC(=O)/C(C)=C/COC(=O)[C@@H](OC(C)=O)CC(=O)OC6)[C@H]6C[C@H]6[C@]45C)[C@H]31)[C@H]1C[C@H]12` [SARCANDROLIDE C], in the assay with Bel-7402, the result was inactive. For the same compound, the figures for the IC50 in the assay with A549 and in the assay on HL-60 were 4.7 µM and 8.5 µM, respectively.

One may read the IC50 as the concentration that inhibits the measured activity by half.
